Source: ChEMBL document CHEMBL2407035, “Identification of novel chromone based sulfonamides as highly potent and selective inhibitors of alkaline phosphatases” (Eur J Med Chem, 2013)
Activity calls are given as the source filed them. No cut-off for these calls is given here.

Columns and labels:
[1] = target: 5'-nucleotidase (Homo sapiens) (UniProt P21589); test: Inhibition of human Ecto-5'-NT expressed in african green monkey COS7 cells using AMP as substrate at 0.1 mM preincubated for 10 mins measured after 10 mins; type: cell-based; conditions: COS-7
Sequence of 5'-nucleotidase (Homo sapiens) (P21589 whole entry): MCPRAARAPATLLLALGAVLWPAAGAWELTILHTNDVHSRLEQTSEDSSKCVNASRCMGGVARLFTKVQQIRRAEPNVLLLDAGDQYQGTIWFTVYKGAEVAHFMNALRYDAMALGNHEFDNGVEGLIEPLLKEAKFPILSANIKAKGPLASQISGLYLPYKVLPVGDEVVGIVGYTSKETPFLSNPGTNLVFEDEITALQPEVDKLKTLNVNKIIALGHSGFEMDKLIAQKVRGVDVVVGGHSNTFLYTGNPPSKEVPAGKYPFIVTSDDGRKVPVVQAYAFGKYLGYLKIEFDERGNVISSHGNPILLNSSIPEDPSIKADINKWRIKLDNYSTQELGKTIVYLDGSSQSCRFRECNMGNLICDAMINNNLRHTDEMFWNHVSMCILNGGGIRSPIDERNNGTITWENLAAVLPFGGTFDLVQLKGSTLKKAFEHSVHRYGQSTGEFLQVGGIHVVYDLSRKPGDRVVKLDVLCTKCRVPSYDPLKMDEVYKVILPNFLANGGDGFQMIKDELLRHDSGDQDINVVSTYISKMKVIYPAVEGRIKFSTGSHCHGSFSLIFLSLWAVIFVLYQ
How it was run: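 Human ecto-5'-NT from membrane extracts of transfected COS-7 cells (6.94 µg/mL). Preincubated with compound 10 min at 37 °C in 10 mM Hepes, 2 mM MgCl₂, 1 mM CaCl₂, pH 7.4. Started with 500 µM AMP, 10 min at 37 °C, stopped at 99 °C for 20 min. Adenosine quantified by capillary electrophoresis, UV at 260 nm, with <10% substrate conversion.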

[2] = target: T1, Alkaline phosphatase, tissue-nonspecific isozyme (Bos taurus, UniProt P09487); test: Inhibition of bovine kidney […] alkaline phosphatase using p-NPP as substrate treated 10 mins before substrate addition measured after 30 mins by spectrophotometric assay
T1 sequence (P09487 whole entry): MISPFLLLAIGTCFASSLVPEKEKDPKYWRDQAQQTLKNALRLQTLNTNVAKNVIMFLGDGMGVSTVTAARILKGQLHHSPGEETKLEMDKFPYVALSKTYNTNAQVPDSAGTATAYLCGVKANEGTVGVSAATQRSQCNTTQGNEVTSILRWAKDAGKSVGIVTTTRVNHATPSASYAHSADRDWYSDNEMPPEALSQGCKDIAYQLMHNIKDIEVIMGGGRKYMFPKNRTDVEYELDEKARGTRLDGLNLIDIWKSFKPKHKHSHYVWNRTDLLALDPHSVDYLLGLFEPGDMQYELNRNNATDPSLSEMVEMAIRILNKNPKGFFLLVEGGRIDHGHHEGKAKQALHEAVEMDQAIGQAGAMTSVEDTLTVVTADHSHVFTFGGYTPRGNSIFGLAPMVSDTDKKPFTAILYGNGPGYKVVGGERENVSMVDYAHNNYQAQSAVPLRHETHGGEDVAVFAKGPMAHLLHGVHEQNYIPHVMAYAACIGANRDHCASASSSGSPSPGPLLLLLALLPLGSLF
How it was run: (§1)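 Calf intestinal ALP (0.025 U/mL) or TNALP (0.5 U/mL) in 50 mM Tris-HCl, 5 mM MgCl₂, 0.1 mM ZnCl₂, pH 9.5 with compound (1% DMSO final), 10 min. Started with 0.5 mM p-NPP, 30 min at 37 °C, p-nitrophenolate read at 405 nm. Screened at 0.1 mM. Actives (>50%) got 8–10 dilutions, 1 mM to 10 nM, three times in triplicate. IC50 by nonlinear fit, Ki by Cheng–Prusoff.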

[3] = Inhibition of porcine kidney […] alkaline phosphatase using p-NPP as substrate treated 10 mins before substrate addition measured after 30 mins by spectrophotometric assay; set-up: species or system Sus scrofa; how it was run: as §1
[4] = target: Intestinal-type alkaline phosphatase (Bos taurus, UniProt P19111); test: Inhibition of bovine intestinal alkaline phosphatase using p-NPP as substrate treated 10 mins before substrate addition measured after 30 mins by spectrophotometric assay; how it was run: as §1
Sequence of Intestinal-type alkaline phosphatase (P19111 whole entry): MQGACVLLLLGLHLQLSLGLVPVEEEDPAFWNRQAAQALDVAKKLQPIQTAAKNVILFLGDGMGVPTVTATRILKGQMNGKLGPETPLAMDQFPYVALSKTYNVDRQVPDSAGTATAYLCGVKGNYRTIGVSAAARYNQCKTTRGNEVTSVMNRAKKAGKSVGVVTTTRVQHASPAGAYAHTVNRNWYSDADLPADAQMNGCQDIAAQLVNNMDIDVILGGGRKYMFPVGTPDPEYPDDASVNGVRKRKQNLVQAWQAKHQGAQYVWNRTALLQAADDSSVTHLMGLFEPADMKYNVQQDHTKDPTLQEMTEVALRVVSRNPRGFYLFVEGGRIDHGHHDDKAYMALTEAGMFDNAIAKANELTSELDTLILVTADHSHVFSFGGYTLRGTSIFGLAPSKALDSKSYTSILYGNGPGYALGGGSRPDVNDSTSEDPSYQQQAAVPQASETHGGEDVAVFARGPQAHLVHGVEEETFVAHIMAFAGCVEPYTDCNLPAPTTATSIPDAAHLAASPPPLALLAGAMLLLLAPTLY

[5] = target: Intestinal-type alkaline phosphatase (Bos taurus) (UniProt P19111); test: Competitive inhibition of bovine intestinal alkaline phosphatase using p-NPP as substrate by Double-reciprocal plot analysis
Sequence of Intestinal-type alkaline phosphatase (Bos taurus) (P19111 20-506 limits assumed): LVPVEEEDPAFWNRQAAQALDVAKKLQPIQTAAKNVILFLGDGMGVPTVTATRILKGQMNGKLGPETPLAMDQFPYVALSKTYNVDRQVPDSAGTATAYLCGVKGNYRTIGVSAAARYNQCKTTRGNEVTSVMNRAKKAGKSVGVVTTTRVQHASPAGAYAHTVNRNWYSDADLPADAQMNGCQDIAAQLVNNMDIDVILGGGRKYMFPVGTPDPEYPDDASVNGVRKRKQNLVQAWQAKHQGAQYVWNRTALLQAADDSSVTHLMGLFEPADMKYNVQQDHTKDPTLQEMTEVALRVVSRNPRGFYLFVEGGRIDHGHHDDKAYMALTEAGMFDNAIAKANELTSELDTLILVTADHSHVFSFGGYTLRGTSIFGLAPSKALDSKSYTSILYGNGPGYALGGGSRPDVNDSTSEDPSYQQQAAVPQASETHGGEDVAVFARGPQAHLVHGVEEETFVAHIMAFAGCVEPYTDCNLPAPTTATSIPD
How it was run: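 Calf intestinal ALP kinetics: initial velocities measured with 4-NPP at 0.01-1 mM and inhibitor at 0, 100 and 300 nM. Double-reciprocal plots (1/[S] vs 1/v) were used to assign the inhibition mode. Buffer is 50 mM Tris-HCl, 5 mM MgCl₂, 0.1 mM ZnCl₂, pH 9.5, read at 405 nm.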

| inhibition [1] [%] | Ki [2] [µM] | Ki [3] [µM] | Ki [4] [µM] | inhibition [5] | Structure (SMILES) |
| --- | --- | --- | --- | --- | --- |
| 26 | 0.25 | 0.079 | 0.085 | – | CCOC1Oc2ccccc2C(=O)/C1=C/Nc1ccc(S(=O)(=O)Nc2nnc(C)s2)cc1 (centres undefined) |
| 52 | 48 | 44.6 | 0.41 | – | CCOC1Oc2ccc(Br)cc2C(=O)/C1=C\Nc1ccc(S(N)(=O)=O)cc1 (centres undefined) |
| 0 | 27 | 21.3 | 0.049 | – | O=c1c(C2Nc3ccccc3S(=O)(=O)N2)coc2ccccc12 (centres undefined) |
| 4 | 29 | 18 | 0.4 | – | CCOC1Oc2ccc(CC)cc2C(=O)/C1=C\Nc1ccccc1S(N)(=O)=O (centres undefined) |
| 0 | 74 | 73.6 | 9.3 | – | CCOC1Oc2ccc(Br)cc2C(=O)/C1=C/Nc1ccc(S(=O)(=O)Nc2ccccn2)cc1 (centres undefined) |
| 5.7 | 6.8 | 10.9 | 90.6 | – | CCOC1Oc2ccccc2C(=O)/C1=C\Nc1ccc(S(N)(=O)=O)cc1 (centres undefined) |
| 0 | 0.13 | – | 0.021 | Active | O=c1c(C2Nc3ccccc3S(=O)(=O)N2)coc2ccc(Br)cc12 (centres undefined) |
| 0 | 21 | 31.8 | 0.01 | – | CCOC1Oc2ccc(F)cc2C(=O)/C1=C/Nc1ccc(S(=O)(=O)Nc2nnc(C)s2)cc1 (centres undefined) |
| 0 | 23 | 35.4 | 7.8 | – | CCOC1Oc2ccccc2C(=O)/C1=C/Nc1ccc(S(=O)(=O)Nc2cc(OC)nc(OC)n2)cc1 (centres undefined) |
| 0 | 38 | 52.5 | 7.8 | – | CCOC1Oc2ccccc2C(=O)/C1=C/Nc1ccc(S(=O)(=O)Nc2ccc(OC)nn2)cc1 (centres undefined) |
| 16 | 220 | 66.8 | 1.43 | – | CCOC1Oc2ccc(F)cc2C(=O)/C1=C\Nc1ccc(S(N)(=O)=O)cc1 (centres undefined) |
| 0 | 18 | 19.9 | 17.1 | – | CCOC1Oc2ccc(F)cc2C(=O)/C1=C\Nc1cccc(S(N)(=O)=O)c1 (centres undefined) |
| 63 | 29 | 11.7 | 0.2 | – | CCOC1Oc2c(Br)cc(Br)cc2C(=O)/C1=C\Nc1ccccc1S(N)(=O)=O (centres undefined) |
| 13 | 60 | 68.8 | 2.6 | – | CCOC1Oc2ccc(CC)cc2C(=O)/C1=C\Nc1ccc(S(N)(=O)=O)cc1 (centres undefined) |
| 0 | 43 | 2.8 | 0.78 | – | O=c1c(C2Nc3ccccc3S(=O)(=O)N2)coc2ccc(F)cc12 (centres undefined) |
| 30 | 16.8 | 20.1 | 2.1 | – | CCOC1Oc2ccc(CC)cc2C(=O)/C1=C\Nc1cccc(S(N)(=O)=O)c1 (centres undefined) |
| 43 | 63 | 55.3 | 5.1 | – | CCOC1Oc2c(Br)cc(Br)cc2C(=O)/C1=C\Nc1ccc(S(N)(=O)=O)cc1 (centres undefined) |
| 0 | 44 | 51.3 | 8.7 | – | CCOC1Oc2ccc(Br)cc2C(=O)/C1=C\Nc1cccc(S(N)(=O)=O)c1 (centres undefined) |
| 0 | 22 | 21.2 | 0.41 | – | CCOC1Oc2ccccc2C(=O)/C1=C/Nc1ccc(S(=O)(=O)Nc2ccccn2)cc1 (centres undefined) |
| 54 | 26 | 67.9 | 0.8 | – | CCOC1Oc2c(Br)cc(Br)cc2C(=O)/C1=C\Nc1cccc(S(N)(=O)=O)c1 (centres undefined) |
| 0 | 41 | 41.7 | 33.5 | – | CCOC1Oc2ccccc2C(=O)/C1=C\Nc1cccc(S(N)(=O)=O)c1 (centres undefined) |
